Calls of active or inactive are those of the source. The rule behind the calls is not given here.
Assays:
[1] = molecular target: Aryl hydrocarbon receptor nuclear translocator (Homo sapiens) (UniProt P27540); assay: Inhibition of hypoxia-induced HIF1beta activation in human T47D cells at 0.3 uM after 4 hrs by Western blotting; assay type: cell-based
Summary of the method: (§1)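 T47D cells exposed to compound 30 min, then hypoxia (1% O2/94% N2/5% CO2) 4 h. Nuclear extracts prepared; HIF-1α probed by Western blot with monoclonal antibody, membrane stripped and reprobed for HIF-1β with monoclonal anti-HIF-1β antibody.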

[2] = molecular target: T1, Hypoxia inducible factors; HIF-1-alpha, HIF-2-alpha (Homo sapiens, UniProt Q16665+Q99814); assay: Inhibition of hypoxia-induced HIF1 activation in human T47D cells upto 30 uM after 16 hrs by luciferase reporter gene assay; assay type: cell-based
Summary of the method: (§2)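 T47D cells transiently co-transfected with pTK-HRE3-luc and pRL-TK control, preincubated with compounds 30 min at 37 °C, then hypoxia (1% O2/94% N2/5% CO2) 16 h. Firefly luciferase activity normalized to Renilla, expressed as % inhibition versus induced control. Representative experiment, quadruplicate.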

[3] = molecular target: Aryl hydrocarbon receptor nuclear translocator (Homo sapiens) (UniProt P27540); assay: Inhibition of hypoxia-induced HIF1beta activation in human T47D cells at 10 uM after 4 hrs by Western blotting; assay type: cell-based; summary of the method: as §1
[4] = molecular target: T1, Hypoxia inducible factors; HIF-1-alpha, HIF-2-alpha; assay: Inhibition of hypoxia-induced HIF1 activation in human T47D cells upto 10 uM by luciferase reporter gene assay; assay type: cell-based; summary of the method: as §2
T47D [5] = assay: Inhibition of hypoxia-induced secreted VEGF expression in human T47D cells at 1 uM after 16 by ELISA; assay type: functional, cell-based
Summary of the method: (§3)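 T47D cells given compound before hypoxia (1% O2, 16 h). Secreted VEGF protein in conditioned media measured by modified human VEGF ELISA and compared with normoxic control level.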

T47D [6] = assay: Inhibition of hypoxia-induced secreted VEGF expression in human T47D cells at 0.3 uM after 16 by ELISA; assay type: functional, cell-based; summary of the method: as §3
T47D [7] = assay: Inhibition of hypoxia-induced secreted VEGF expression in human T47D cells at 10 uM after 16 by ELISA relative to normoxic control; assay type: functional; summary of the method: as §3
[8] = Inhibition of luciferase expression in TNT T7 coupled reticulocyte lysate system at 10 uM; assay type: functional
Summary of the method: (§4)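 Cell-free luciferase expression from Luciferase T7 Control DNA using TNT T7 coupled reticulocyte lysate transcription/translation. Compounds present during reaction; luciferase activity expressed as percentage of untreated control.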

T47D [9] = assay: Inhibition of hypoxia-induced VEGF expression in human T47D cells at 10 uM after 16 hrs by ELISA; assay type: cell-based
Summary of the method: (§5)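 T47D cells given compound for 30 min before hypoxia (1% O2) for 16 h. VEGF protein in cell lysates measured by ELISA, normalized to cellular protein. Representative experiment in triplicate; significance p < 0.05 versus untreated control.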

[10] = molecular target: T1, Hypoxia inducible factors; HIF-1-alpha, HIF-2-alpha; assay: Inhibition of hypoxia-induced HIF1 activation in human HeLa cells by luciferase reporter gene assay; assay type: cell-based
T47D [11] = assay: Inhibition of VEGF protein expression in human T47D cells at 0.3 uM; assay type: functional
Summary of the method: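 T47D breast carcinoma cells in DMEM/F12 with 10% FBS, 37 °C. Compound added 30 min before hypoxia (1% O2/94% N2/5% CO2, 16 h). Cell lysate VEGF measured by ELISA and normalised to cellular protein. Secreted VEGF in conditioned medium measured by modified ELISA. Compared with untreated control; one representative experiment in triplicate; significance p < 0.05.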

T47D [12] = assay: Inhibition of hypoxia-induced VEGF expression in human T47D cells at 0.3 uM after 16 hrs by ELISA; assay type: cell-based; summary of the method: as §5
[13] = Inhibition of luciferase expression in TNT T7 coupled reticulocyte lysate system at 0.3 uM; assay type: functional; summary of the method: as §4
T47D [14] = assay: Inhibition of hypoxia-induced VEGF expression in human T47D cells at 3 uM after 16 hrs by ELISA; assay type: cell-based; summary of the method: as §5
[15] = molecular target: T1, Hypoxia inducible factors; HIF-1-alpha, HIF-2-alpha; assay: Inhibition of hypoxia-induced HIF1 activation in human T47D cells after 16 hrs by luciferase reporter gene assay; assay type: cell-based
T47D [16] = assay: Inhibition of hypoxia-induced secreted VEGF expression in human T47D cells at 3 uM after 16 by ELISA relative to normoxic control; assay type: functional; summary of the method: as §3
T47D [17] = assay: Inhibition of hypoxia-induced VEGF expression in human T47D cells at 1 uM after 16 hrs by ELISA; assay type: cell-based; summary of the method: as §5

Aryl hydrocarbon receptor nuclear translocator (Homo sapiens), sequence (P27540 whole entry): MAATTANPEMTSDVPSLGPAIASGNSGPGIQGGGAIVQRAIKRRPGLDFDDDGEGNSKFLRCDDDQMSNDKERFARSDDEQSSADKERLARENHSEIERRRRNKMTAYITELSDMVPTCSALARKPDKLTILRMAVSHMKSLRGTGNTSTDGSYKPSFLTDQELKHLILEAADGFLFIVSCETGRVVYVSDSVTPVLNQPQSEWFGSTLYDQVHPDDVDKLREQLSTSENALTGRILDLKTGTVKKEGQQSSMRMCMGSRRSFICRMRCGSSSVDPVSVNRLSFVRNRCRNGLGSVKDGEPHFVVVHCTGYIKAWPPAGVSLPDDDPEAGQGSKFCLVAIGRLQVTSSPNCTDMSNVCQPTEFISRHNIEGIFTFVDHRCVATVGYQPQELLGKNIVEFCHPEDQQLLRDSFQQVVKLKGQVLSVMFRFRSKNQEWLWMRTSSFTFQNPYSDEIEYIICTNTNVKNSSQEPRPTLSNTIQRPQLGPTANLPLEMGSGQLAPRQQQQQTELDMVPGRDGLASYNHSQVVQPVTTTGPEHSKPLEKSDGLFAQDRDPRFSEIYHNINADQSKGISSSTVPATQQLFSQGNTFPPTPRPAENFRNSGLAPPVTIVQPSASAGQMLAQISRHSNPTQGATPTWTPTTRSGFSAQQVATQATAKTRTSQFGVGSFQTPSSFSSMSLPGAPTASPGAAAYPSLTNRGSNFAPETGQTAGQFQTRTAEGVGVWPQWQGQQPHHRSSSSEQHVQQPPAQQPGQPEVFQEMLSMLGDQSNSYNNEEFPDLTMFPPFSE

Structure (SMILES) | Activity [1] | Activity [2] | Activity [3] | Activity [4] | Activity (T47D [5]) | Activity (T47D [6]) | inhibition at 10 µM (T47D [7]) [%] | Activity [8] | Activity (T47D [9]) | IC50 [10] [µM] | Activity (T47D [11]) [pg/mL] | inhibition (T47D [12]) [%] | Activity [13] | Activity (T47D [14]) | IC50 [15] [µM] | inhibition at 3 µM (T47D [16]) [%] | inhibition (T47D [17]) [%]
CC[C@H]1CN2CCc3cc(OC)c(OC)cc3[C@@H]2C[C@@H]1C[C@@H]1NCCc2cc(O)c(O)cc21 | inactive | inactive | inactive | inactive | Active | inactive | – | – | – | – | – | – | – | – | – | – | –
C[C@@H]1C[C@@H]([C@H](O)CC2CC(=O)NC(=O)C2)C(=O)[C@@H](C)C1 [CYCLOHEXIMIDE] | inactive | – | inactive | – | – | inactive | 43 | Active | Active | 0.036 | – | – | – | – | – | – | –
CC[C@H]1CN2CCc3cc(OC)c(OC)cc3[C@@H]2C[C@@H]1C[C@H]1NCCc2cc(OC)c(OC)cc21 [EMETINE] | inactive | – | inactive | – | – | Active | – | Active | – | – | 58.8 | 69 | inactive | – | – | – | –
CC[C@H]1CN2CCc3cc(OC)c(OC)cc3[C@@H]2C[C@@H]1C[C@@H]1NCCc2cc(O)c(OC)cc21 [ISOCEPHAELINE] | inactive | – | inactive | – | – | inactive | – | – | – | – | – | – | – | Active | 1.1 | 69 | –
CC[C@H]1CN2CCc3cc(O)c(OC)cc3[C@@H]2C[C@@H]1C[C@@]1(O)NCCc2cc(O)c(OC)cc21 [KLUGINE] | inactive | – | inactive | – | Active | inactive | – | Active | – | – | – | – | inactive | – | 0.2 | – | 56

— ChEMBL document CHEMBL1158795 (J Nat Prod, 2005)
